Assay results gathered from unrelated publications.
Target: Calcium/calmodulin-dependent protein kinase type II subunit gamma (CAMK2G, Homo sapiens, UniProt Q13555)

SMILES | test | conditions | remaining binding [%]
C=CC(=O)N1CCC(C(=O)NCC(=O)N2CCN(c3nc(-c4cnc(N)nc4C(F)F)nc(N4CCOCC4)n3)CC2)CC1 | binding, competition with immobilised ligand | 1 µM | 100
O=C(c1ccc(Nc2ncc(Cl)c(-c3ccc(Cl)s3)n2)cc1)N1CCC(N2CCCC2)CC1 | binding, competition with immobilised ligand | 1 µM | 80
COc1ncc2cc3ccccc3nc2c1C#N | cell-free assay, competition with immobilised ligand | 5 µM | 92
CO[C@H]1CC[C@H](CNc2ccc(S(=O)(=O)NC(=O)c3ccc(N4CCN(CC5=C(c6ccc(Cl)cc6)CC(C)(C)CC5)CC4)cc3Oc3cnc4[nH]ccc4c3)cc2[N+](=O)[O-])CC1 | cell-free assay, competition with immobilised ligand | 1 µM | 75
CC1CCCN1c1nccc(-c2cnn3ncccc23)n1 (stereo not drawn) | binding | 1 µM | 100
COc1cc(-c2cn(C3CCc4ccccc4N(CC(F)(F)F)C3=O)nn2)ccc1-n1ccc(C)n1 (stereo not drawn) | cell-free assay, competition with immobilised ligand | 1 µM | 100
CN(C)c1nccc(-c2cnn3ncccc23)n1 | binding | 1 µM | 100
c1cncc(-c2cccc(Nc3nccc(NC4CCCCC4)n3)c2)c1 | binding, competition with immobilised ligand | 10 µM | 80
CN(CCCC(F)(F)F)c1nccc(-c2cnn3ncccc23)n1 | binding | 1 µM | 100
C[C@@H](c1ccc(-n2cnc3c(N)ncnc32)cc1)N1CCc2nn(C)c(Cc3ccccc3)c2C1=O | binding, competition with immobilised ligand | 0.1 µM | 94
O=C(N1CCS(=O)(=O)CC1)N1C[C@H](c2ccc(OC(F)(F)F)cc2)C[C@H](c2nc(C3CC3)no2)C1 | cell-free assay, competition with immobilised ligand | 1 µM | 100
COc1cnc(Nc2cccc(S(N)(=O)=O)c2)nc1N1CCN(c2ccccc2)CC1 | binding, competition with immobilised ligand | 1 µM | 94
O=C(c1ccc(Nc2nccc(-c3cc4ccccc4s3)n2)cc1)N1CCC(N2CCCC2)CC1 | binding, competition with immobilised ligand | 1 µM | 81
N[C@@H]1CCN(c2nccc(-c3cnn4ncccc34)n2)C1 | binding | 1 µM | 100
O=C(NCC1CCOCC1)c1n[nH]cc1NC(=O)c1c(F)cccc1F | binding, competition with immobilised ligand | 1 µM | 88
CCOC(=O)c1cc2cc(-c3cc(C(=O)NCc4ccc(C(=O)O)cc4)nn3C)ccc2[nH]1 | cell-free assay, competition with immobilised ligand | 0.1 µM | 100
O=C(NCCCN1CCOCC1)c1ccc(Nc2ncc(Cl)c(-c3ccc(Cl)s3)n2)cc1 | binding, competition with immobilised ligand | 1 µM | 77
CN(c1nccc(-c2cnn3ncccc23)n1)C1CC1 | binding | 1 µM | 100
C[C@@H]1CN(c2cc(-c3n[nH]c4ccc(OC5(C)CC5)cc34)ncn2)C[C@H](C)O1 | cell-free assay, competition with immobilised ligand | 0.1 µM | 100
CN(C)c1nccc(-c2cnc3ncccn23)n1 | binding | 1 µM | 100
CS(=O)(=O)NCC[C@H](NC(=O)c1cncc2c1cnn2-c1ccc(F)cc1)c1ccnc(S(C)(=O)=O)c1 | cell-free assay, competition with immobilised ligand | 1 µM | 99
